Measurements from paper PMC2748811 (The Biochemical journal, 2009).
Where “and” joins values, the source holds several entries; their conditions need not be identical. Equal values may be shown once. Read-outs that look alike come from different tables or passages of the source.

How the values were obtained:
[1] = molecular target: T1, PRMDR (multi-drug-resistant HIV-1 PR) (Human immunodeficiency virus type 1 group M subtype B, UniProt P04585, A559V/I542V/I581L/K533R/L498I/L551P/L578M/V570T); type: biochemical; settings: for relative potency at inducing monomer formation: dose–response data, results not shown
[2] = molecular target: T1, PRMDR (multi-drug-resistant HIV-1 PR); test: Co-elution of inhibitors with PRMDR on size-exclusion chromatography; type: binding; settings: for co-elution with PRMDR: MS detection
Summary of the method: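 PR_MDR was diluted to 0.25–2 μM subunit concentration in 150 mM ammonium acetate (pH 5.4) with 0.1 mg·ml⁻¹ BSA (final). The active-site inhibitor came from a 1 mM stock in 100% DMSO. Samples were incubated at 37 °C, and 8 μl was injected onto a BioSep SEC3000 column run isocratically at 0.35 ml·min⁻¹ in the same buffer. Detection was by fluorescence and by MS in SIM mode on chosen molecular ions.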

[3] = system: PRWT (wild-type HIV-1 PR); test: Co-elution of active-site inhibitors with PRWT on size-exclusion chromatography; type: binding; settings: results not shown
[4] = system: monomeric and dimeric forms of PR; settings: 13C-labelled tryptophan residues of PR; ref [21]; cited from earlier work
PRWT = settings: 5 min pre-incubation with ≤25 nM PRWT; ref [16]; cited from earlier work
[5] = molecular target: T1, PRMDR (multi-drug-resistant HIV-1 PR); settings: ref [20]; cited from earlier work
[6] = molecular target: T1, PRMDR (multi-drug-resistant HIV-1 PR); test: PR activity with fluorescent PR substrate after peptide treatment; type: biochemical; settings: 16 h at 37 °C, PRMDR 1 μM; for PR activity: untreated 2.6
[7] = molecular target: T1, PRMDR (multi-drug-resistant HIV-1 PR); type: biochemical; settings: 25 μM P27; PRMDR 1 μM; 16 h at 37 °C; excitation 280 nm
Summary of the method: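 PR_MDR (1 μM final) was incubated 16 h at 37 °C with 25 μM peptide dimerization inhibitor in 150 mM ammonium acetate containing 100 μg·ml⁻¹ BSA. An 8 μl sample was run by SEC in running buffer at pH 5.4, 0.35 ml·min⁻¹ isocratic. Fluorescence was read at 280 nm excitation and 350 nm emission, with emission spectra from 325–375 nm taken at each peak apex against reference spectra at 10.2 and 12 min. MS used SIM at m/z 1086 (10⁺).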

[8] = system: PR dimerization within infected cells; settings: fluorescence resonance energy transfer assay; ref [32]; cited from earlier work
HIV-1 PR dimerization = test: Size-exclusion chromatography elution of HIV-1 PRs; type: biochemical; settings: 1 μM (PRT26A 2 μM); 37 °C 60 min
PRMDR dimer = type: binding, HIV-1; settings: 16 h at 37 °C; for Kd: 150 mM ammonium acetate pH 5.4
[9] = system: HIV-1 PR (autoproteolysis); test: PR stability and autoproteolysis; type: biochemical; settings: for autoproteolysis (SDS/PAGE): 20 h at 40 μM, 20 °C; for autoproteolysis (RP-HPLC–MS): after incubation in 150 mM ammonium acetate pH 5.4, results not shown
Summary of the method: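 Wild-type and multi-drug-resistant HIV-1 PR incubated 16–24 h in ammonium acetate buffer, with or without 1 mM TCEP. Activity read with a fluorescent PR substrate, mean ± S.D. Cleavage checked on Coomassie-stained 10 % Bis/Tris SDS/PAGE. Alternatively, 37 °C samples were quenched with solid guanidine hydrochloride (6 M final) for RP-HPLC, gradient to 95 % solvent B, monitored at 205/276 nm and by electrospray MS.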

PRT26A = settings: read-out: dissociation constant (Kd); ref [30]; cited from earlier work
HIV-2 PR dimerization = test: Size-exclusion chromatography elution of oxidized HIV-2 PR; type: biochemical; settings: after hydrogen peroxide treatment; results not shown
[10] = 25 μM P27, PRMDR 1 μM, 16 h at 37 °C, MS
[11] = PRMDR 0.25–2 μM, approximate, MS
[12] = 20 h at 37 °C, 150 mM ammonium acetate pH 5.4, 2 μM PR, n = 3

For `Cc1ccccc1CNC(=O)[C@H]1N(C(=O)[C@@H](O)[C@H](Cc2ccccc2)NC(=O)c2cccc(O)c2C)CSC1(C)C` [JE-2147], the “effect on PRMDR elution” value ([1]; 1 μM JE-2147, PRMDR 0.25–2 μM, 16 h at 37 °C) was “PRMDR eluted as the earlier form (dimer)”, the “correlation coefficient, JE-2147 area vs PRMDR area by MS” value ([2]; MS, PRMDR dose–response) was 0.997 and the “elution time of inhibitor co-eluting with PRMDR” value ([2]; molecular ion of inhibitor by MS, PRMDR also 10.8 min) was 10.8 min.

In the case of `CSC[C@H](NC(=O)COc1cccc2cnccc12)C(=O)N[C@@H](Cc1ccccc1)[C@H](O)C(=O)N1CSC[C@H]1C(=O)NC(C)(C)C` [KNI-272], the “co-elution with PRWT” value [3] is reported as “co-elute with PRWT” and the “co-elution with PRMDR” value [2] is reported as “did not elute with PRMDR”.

In the case of `CC(C)c1nc(CN(C)C(=O)N[C@H](C(=O)N[C@@H](Cc2ccccc2)C[C@H](O)[C@H](Cc2ccccc2)NC(=O)OCc2cncs2)C(C)C)cs1` [ritonavir], the “co-elution with PRWT” value [3] is reported as “co-elute with PRWT” and the “co-elution with PRMDR” value [2] is reported as “did not elute with PRMDR”.

In the case of `CC(C)(C)NC(=O)[C@@H]1C[C@@H]2CCCC[C@@H]2CN1C[C@@H](O)[C@H](Cc1ccccc1)NC(=O)[C@H](CC(N)=O)NC(=O)c1ccc2ccccc2n1` [saquinavir], the “co-elution with PRWT” value [3] is reported as “co-elute with PRWT” and the “co-elution with PRMDR” value [2] is reported as “did not elute with PRMDR”.

For Ac-CTLNF [acetylated-CTLNF], the “relative potency at inducing monomer formation” value (“relative potency” for short) [1] was “P27 > CTLNF > Ac-CTLNF > Ac-TLNF”.

For Ac-SEYL-OH, the “interaction with PR by NMR” value [4] is listed as “interaction of a peptide dimerization inhibitor (Ac-SEYL-OH) with both monomeric and dimeric forms of PR”.

For “Ac-TLNF [acetylated-TLNF, reference compound]”, the “relative potency” value [1] was “P27 > CTLNF > Ac-CTLNF > Ac-TLNF”.

For CTLNF [reference compound], the “relative potency” value [1] is given as “P27 > CTLNF > Ac-CTLNF > Ac-TLNF” and the IC50 (PRWT) is given as 150 µM.

With PQITLRKKRRQRRRPPQVSFNFCTLNF [P27] the “PRMDR elution time, dimer peak” value [1, 10] was 10.8 min, the “PRMDR elution time, monomer peak” value [1, 10] was 11.3 min and the monomer induced ([1]; 25 μM P27, PRMDR at 0.5 μM) was 80%. The monomer induced ([1]; 25 μM P27, PRMDR at 1 μM) was “approx. 40%”, the “time to clear evidence of monomer formation” value ([1]; 50 μM P27) was at most 4 h and the “time to maximum effect / plateau of monomer formation” value ([1]; 50 μM P27, PR 1 μM) was 10 to 12 h. For the same molecule, the “time of peak absolute amount of detectable monomer” value ([1]; 50 μM P27, steadily decreased thereafter) was 6 to 8 h, the “PRMDR peak elution time” value ([1]; 50 μM peptide, PRMDR 1 μM, 16 h at 37 °C, MS m/z 1086) was 11.3 min and the “total PRMDR not recovered after treatment as compared to untreated” value ([1]; P27, PRMDR 1 μM, 16 h) was “approx. 20%”. For the same molecule, the “relative potency” value [1] was “P27 > CTLNF > Ac-CTLNF > Ac-TLNF”, the “inhibition of PRMDR activity” value [5] was “inhibit PRMDR activity” and the PR activity ([6]; 25 μM P27) was 1.85 RFU min^−1 · μg^−1. The “decrease in PRMDR enzyme activity” value ([6]; 50 μM P27) was 99%, the PR activity ([6]; 50 μM P27) was 0.0 RFU min^−1 · μg^−1 and the “emission maximum λmax, dimer” value [7] was 346 nm. For the same molecule, the “emission maximum λmax, monomer” value [7] was 352 nm and the “block of PR dimerization within infected cells” value [8] was “block PR dimerization within infected cells”.

With “PRMDR: multi-drug-resistant HIV-1 PR with L10I, K45R, I54V, L63P, A71V, V82T, L90M and I93L” the “elution time by MS” value (HIV-1 PR dimerization) was 10.8 min, the “elution time, earlier-eluting (dimer) PRMDR peak” value (PRMDR dimer; [11]) was about 10.8 min and the “elution time, later-eluting (monomer) PRMDR peak” value (PRMDR dimer; [11]) was about 11.3 min. The Kd (PRMDR dimer; read-out: apparent Kd for dimer dissociation, as dimeric concentration, dimeric concentration) was about 0.25 µM, the Kd (PRMDR dimer; read-out: apparent Kd for dimer dissociation, monomeric concentration) was about 0.5 µM and the “autoproteolysis (SDS/PAGE)” value ([9]; 150 mM ammonium acetate pH 5.4) was “remained intact”. The “PR activity after incubation” value [9, 12] was “remained unaffected” and the “autoproteolysis (RP-HPLC–MS)” value [9] was “remained intact”.

In the case of “PRT26A: autoproteolysis-resistant and monomeric HIV-1 PR”, the “elution time by MS” value (HIV-1 PR dimerization) is listed as 11.2 min and 11.0 min and the Kd (PRT26A) is listed as over 1000 µM.

With PRWT: wild-type HIV-1 PR the “autoproteolysis (SDS/PAGE)” value ([9]; 150 mM ammonium acetate pH 5.4) was “extensive autoproteolysis”, the PR activity lost [9, 12] was “more than 95%” and the “autoproteolysis (RP-HPLC–MS)” value [9] was “substantial autoproteolysis”. For the same molecule, the autoproteolysis ([9]; within 4 h of incubation) was “approx. 40%”.

B1: PRHIV-2-OX: oxidized HIV-2 PR (protein, UniProt P04584 514-612, looked up)
Protease: PQFSLWKRPVVTAYIEGQPVEVLLDTGADDSIVAGIELGNNYSPKIVGGIGGFINTKEYKNVEIEVLNKKVRATIMTGDTPINIFGRNILTALGMSLNL
modifications: Protease oxidized
For B1, the “elution of oxidized HIV-2 PR” value (HIV-2 PR dimerization) was “consistent with a monomeric form of the PR”.
